Results as given in ChEMBL document CHEMBL1155941, “Solid-phase synthesis and biological evaluation of a parallel library of 2,3-dihydro-1,5-benzothiazepines” (Bioorg Med Chem, 2008).

Tests used:
[1] = test system: Agrobacterium tumefaciens; assay: Inhibition of Agrobacterium tumefaciens-induced tumor growth in potato tuber disk after 21 days; type: functional, organism-based
Summary of the method: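 Potato disk bioassay: red-skinned potatoes surface-sterilized in 0.1% HgCl₂. Disks were inoculated with a 48-h culture of A. tumefaciens AT-10 containing test sample at 10, 100 or 1000 ppm. Tumors were counted under a dissecting microscope, with tests run in replicate. Percent inhibition came from the average tumor count per sample versus control; IC₅₀ was calculated by a literature procedure.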

Cholinesterase = Cholinesterase (Homo sapiens, UniProt P06276); assay: Inhibition of BchE
Cholinesterase, sequence (P06276 whole entry): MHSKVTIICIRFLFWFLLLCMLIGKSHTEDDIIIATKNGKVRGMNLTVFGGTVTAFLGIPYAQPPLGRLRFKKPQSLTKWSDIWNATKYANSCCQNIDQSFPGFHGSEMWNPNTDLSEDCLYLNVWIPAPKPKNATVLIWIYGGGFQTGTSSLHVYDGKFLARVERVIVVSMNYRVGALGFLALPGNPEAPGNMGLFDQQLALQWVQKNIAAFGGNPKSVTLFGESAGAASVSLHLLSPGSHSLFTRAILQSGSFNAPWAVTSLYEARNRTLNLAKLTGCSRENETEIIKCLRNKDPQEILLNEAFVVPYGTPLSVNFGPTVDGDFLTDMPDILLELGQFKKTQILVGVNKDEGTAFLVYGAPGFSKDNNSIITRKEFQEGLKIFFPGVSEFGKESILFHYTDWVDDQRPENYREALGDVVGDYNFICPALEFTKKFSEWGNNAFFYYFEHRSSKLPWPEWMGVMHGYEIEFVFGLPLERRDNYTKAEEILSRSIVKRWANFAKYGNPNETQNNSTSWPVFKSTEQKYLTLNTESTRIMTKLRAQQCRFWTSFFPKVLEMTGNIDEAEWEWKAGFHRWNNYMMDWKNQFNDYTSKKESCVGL
Summary of the method: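 Ellman-type assay: enzyme, DTNB and test compound (dissolved in EtOH) were mixed in sodium phosphate buffer pH 8.0 and incubated 15 min at 25 °C. Reactions were run in triplicate. % inhibition = (E–S)/E × 100, where E is enzyme activity without compound. IC50 was derived from inhibition across increasing compound concentrations.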

[2] = test system: Agrobacterium tumefaciens; assay: Inhibition of Agrobacterium tumefaciens-induced tumor growth in potato tuber disk at 1000 ppm after 21 days
[3] = test system: Agrobacterium tumefaciens; assay: Inhibition of Agrobacterium tumefaciens-induced tumor growth in potato tuber disk at 10 ppm after 21 days
[4] = test system: Agrobacterium tumefaciens; assay: Inhibition of Agrobacterium tumefaciens-induced tumor growth in potato tuber disk at 100 ppm after 21 days
Acetylcholinesterase = Acetylcholinesterase (Homo sapiens, UniProt P22303); assay: Inhibition of AchE
Acetylcholinesterase, sequence (P22303 whole entry, the tested form may be a part): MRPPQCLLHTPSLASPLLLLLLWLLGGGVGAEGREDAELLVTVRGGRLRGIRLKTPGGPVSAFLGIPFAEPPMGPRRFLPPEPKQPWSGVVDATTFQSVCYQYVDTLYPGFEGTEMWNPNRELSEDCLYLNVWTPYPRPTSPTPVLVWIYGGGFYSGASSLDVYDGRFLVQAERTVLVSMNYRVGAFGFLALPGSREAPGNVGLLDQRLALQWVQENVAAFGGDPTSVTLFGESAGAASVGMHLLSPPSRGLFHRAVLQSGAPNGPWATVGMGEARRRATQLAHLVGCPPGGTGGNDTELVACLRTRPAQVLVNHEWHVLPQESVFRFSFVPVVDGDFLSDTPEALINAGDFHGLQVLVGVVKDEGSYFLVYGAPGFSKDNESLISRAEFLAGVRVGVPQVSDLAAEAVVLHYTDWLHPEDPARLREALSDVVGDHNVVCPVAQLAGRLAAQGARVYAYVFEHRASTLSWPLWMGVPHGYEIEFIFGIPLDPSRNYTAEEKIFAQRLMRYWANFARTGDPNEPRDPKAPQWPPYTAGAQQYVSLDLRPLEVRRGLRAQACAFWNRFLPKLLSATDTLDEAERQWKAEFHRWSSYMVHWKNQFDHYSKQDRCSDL

Escherichia coli = assay: Antimicrobial activity against Escherichia coli ATCC 1522 assessed as inhibition zone diameter after 24 hrs by agar well diffusion method; type: functional
Summary of the method: (§1)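 Agar well diffusion: broth culture of about 10⁶ CFU/ml mixed into nutrient agar at 45 °C and poured into plates. 8-mm wells received test sample at 1 mg/ml in DMSO. DMSO was the negative control and roxithromycin (1 mg/ml) the positive control. Triplicate plates were incubated 37 °C, 24 h. Complete-inhibition zone diameter (mm) was measured, with growth inhibition referenced to roxithromycin.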

[5] = test system: Salmonella enterica subsp. enterica; assay: Antimicrobial activity against Salmonella setubal ATCC 19196 assessed as inhibition zone diameter after 24 hrs by agar well diffusion method; type: functional, Salmonella enterica subsp. enterica serovar Setubal; summary of the method: as §1
Klebsiella aerogenes = assay: Antimicrobial activity against Enterobacter aerogenes ATCC 13048 assessed as inhibition zone diameter after 24 hrs by agar well diffusion method; type: functional; summary of the method: as §1
Micrococcus luteus = assay: Antimicrobial activity against Micrococcus luteus assessed as inhibition zone diameter after 24 hrs by agar well diffusion method; type: functional; summary of the method: as §1
[6] = test system: Bordetella bronchiseptica; assay: Antimicrobial activity against Bordetella bronchiseptica ATCC 4617 assessed as inhibition zone diameter after 24 hrs by agar well diffusion method; type: functional; summary of the method: as §1

Structure (SMILES) | IC50 [1] | IC50 (Cholinesterase) | inhibition (INH) [2] | inhibition (INH) [3] | inhibition (INH) [4] | IC50 (Acetylcholinesterase) | inhibition zone (IZ) (Escherichia coli) | inhibition zone (IZ) [5] | inhibition zone (IZ) (Klebsiella aerogenes) | inhibition zone (IZ) (Micrococcus luteus) | inhibition zone (IZ) [6]
COc1ccccc1/C=C/C(=O)c1cccc(O)c1 | 3.1 ppm | – | – | – | – | – | – | – | – | – | –
COc1ccc(/C=C/C(=O)c2cccc(O)c2)cc1OC | 5.8 ppm | – | – | – | – | – | – | – | – | – | –
Oc1cccc(C2=Nc3ccccc3SC(c3ccccc3)C2)c1 (centres undefined) | 5.41 ppm | 1420 µM | 100% | 72.3% | 97.8% | 40 µM | – | – | – | – | –
COc1ccccc1C1CC(c2cccc(O)c2)=Nc2ccccc2S1 (centres undefined) | 7.06 ppm | 4.65 µM | 98.5% | 81.42% | 87.1% | – | – | – | – | – | –
COc1ccc(C2CC(c3cccc(O)c3)=Nc3ccccc3S2)cc1 (centres undefined) | 4.69 ppm | – | 100% | 57.4% | 78.7% | – | – | – | – | – | –
Oc1cccc(C2=Nc3ccccc3SC(c3ccc(Br)cc3)C2)c1 (centres undefined) | 61.5 ppm | – | 85.1% | 21.2% | 63.8% | – | – | – | – | – | –
COc1ccc(C2CC(c3cccc(O)c3)=Nc3ccccc3S2)cc1OC (centres undefined) | 8.23 ppm | 19.7 µM | 100% | 70.2% | 82.7% | – | – | – | – | – | –
Cc1ccc(C2CC(c3cccc(O)c3)=Nc3ccccc3S2)cc1 (centres undefined) | 30.7 ppm | 75.2 µM | 87.2% | 65.9% | 72.3% | 49.4 µM | – | – | – | – | –
Oc1cccc(C2=Nc3ccccc3SC(c3cccnc3)C2)c1 (centres undefined) | 926.2 ppm | – | 51% | 29.7% | 38.2% | – | – | – | – | – | –
Oc1cccc(C2=Nc3ccccc3SC(c3ccncc3)C2)c1 (centres undefined) | 6.1 ppm | – | 100% | 55.1% | 80% | – | – | – | – | – | –
Oc1cccc(C2=Nc3ccccc3SC(c3cccs3)C2)c1 (centres undefined) | 4.8 ppm | 3.97 µM | 100% | 87.2% | 100% | 5.9 µM | – | – | – | – | –
Oc1cccc(C2=Nc3ccccc3SC(c3ccc(Br)s3)C2)c1 (centres undefined) | 11.2 ppm | – | 92.8% | 80.3% | 91.4% | – | – | – | – | – | –
Oc1cccc(C2=Nc3ccccc3SC(c3ccc(Cl)cc3)C2)c1 (centres undefined) | 9 ppm | 79.6 µM | 74.4% | 51.93% | 68% | 18.8 µM | – | – | – | – | –
Oc1cccc(C2=Nc3ccccc3SC(c3ccc(F)cc3)C2)c1 (centres undefined) | 1232 ppm | – | 40.4% | 25.5% | 34% | – | – | – | – | – | –
CN(C)c1ccc(C2CC(c3cccc(O)c3)=Nc3ccccc3S2)cc1 (centres undefined) | 192.5 ppm | 34.4 µM | 100% | 38.2% | 44.6% | – | 11 mm | 9 mm | 11 mm | 10 mm | 9 mm
Oc1cccc(C2=Nc3ccccc3SC(c3cccc(O)c3)C2)c1 (centres undefined) | 179.3 ppm | 4.7 µM | 100% | 36.1% | 48.9% | 71.1 µM | – | – | – | – | –
Oc1cccc(C2=Nc3ccccc3SC(c3ccccc3Cl)C2)c1 (centres undefined) | 6.94 ppm | – | 95.7% | 74.4% | 93.6% | – | – | – | – | – | –
COc1cccc(C2CC(c3cccc(O)c3)=Nc3ccccc3S2)c1 (centres undefined) | 3.28 ppm | – | 100% | 67.142% | 84.2% | – | – | – | – | – | –
O=[N+]([O-])c1cccc(C2CC(c3cccc(O)c3)=Nc3ccccc3S2)c1 (centres undefined) | 26.2 ppm | – | 100% | 42.5% | 57.4% | – | – | – | – | 10 mm | –
Oc1cccc(C2=Nc3ccccc3SC(c3cccc(Cl)c3)C2)c1 (centres undefined) | 14.01 ppm | 29.4 µM | 93.6% | 68% | 80.8% | – | – | – | – | 11.5 mm | –
Oc1cccc(C2=Nc3ccccc3SC(c3ccccc3F)C2)c1 (centres undefined) | 295.5 ppm | – | 91.4% | 31.9% | 40.4% | 70.6 µM | – | – | – | – | –
Oc1ccc(C2CC(c3cccc(O)c3)=Nc3ccccc3S2)cc1 (centres undefined) | 237.9 ppm | – | 100% | 27.6% | 48.9% | – | – | – | – | – | –
COc1cc(C2CC(c3cccc(O)c3)=Nc3ccccc3S2)ccc1O (centres undefined) | 247.3 ppm | – | 95.7% | 36.1% | 40.4% | – | 9.5 mm | 10 mm | 11 mm | 10 mm | 10 mm
CC[C@H]1OC(=O)[C@H](C)[C@@H](O[C@H]2C[C@@](C)(OC)[C@@H](O)[C@H](C)O2)[C@H](C)[C@@H](O[C@@H]2O[C@H](C)C[C@H](N(C)C)[C@H]2O)[C@](C)(O)C[C@@H](C)/C(=N\OCOCCOC)[C@H](C)[C@@H](O)[C@]1(C)O [ROXITHROMYCIN] | – | – | – | – | – | – | 14 mm | 12 mm | 12 mm | 15 mm | 13 mm
CC[C@]1(O)C[C@H]2CN(CCc3c([nH]c4ccccc34)[C@@](C(=O)OC)(c3cc4c(cc3OC)N(C=O)[C@H]3[C@@](O)(C(=O)OC)[C@H](OC(C)=O)[C@]5(CC)C=CCN6CC[C@]43[C@@H]65)C2)C1 [VINCRISTINE] | 0.003 ppm | – | – | – | – | – | – | – | – | – | –
